Source: ChEMBL document CHEMBL4145647, “Aniline-Tetramic Acids from the Deep-Sea-Derived Fungus Cladosporium sphaerospermum L3P3 Cultured with the HDAC Inhibitor SAHA” (J Nat Prod, 2018)
Structures can show the parent of a compound that is named as a salt.

Columns and labels:
[1] = system: PC-3; experiment: Cytotoxicity against human PC3 cells after 72 hrs by SRB assay; details: PC-3, 72 h
[2] = system: K562; experiment: Cytotoxicity against human K562 cells after 72 hrs by MTT assay; assay type: functional, cell-based; details: K562, 72 h
How it was run: (§1)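 Cells were checked for viability by Trypan blue counting, then plated at 8000 cells/well and exposed to test solution for 72 h. MTT reagents were then added, followed by a further 10 h incubation. Absorbance was read at 570 nm and IC50 reported in μM. Doxorubicin was the positive control.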

[3] = system: HCT-116; experiment: Cytotoxicity against human HCT116 cells after 72 hrs by SRB assay; details: HCT-116, 72 h
[4] = system: SH-SY5Y; experiment: Cytotoxicity against human SH-SY5Y cells after 72 hrs by SRB assay
[5] = system: HL-60; experiment: Cytotoxicity against human HL60 cells after 72 hrs by MTT assay; assay type: functional, cell-based; details: HL-60, 72 h
How it was run: as §1

[6] = system: MGC-803; experiment: Cytotoxicity against human MGC803 cells after 72 hrs by SRB assay; details: MGC-803, 72 h

| SMILES | IC50 [1] [µM] | IC50 [2] [µM] | IC50 [3] [µM] | IC50 [4] [µM] | IC50 [5] [µM] | IC50 [6] [µM] |
| --- | --- | --- | --- | --- | --- | --- |
| CC(C)=C1NC(=O)C(=C2C=CC[C@H](C)O2)C1=O | 11 | 4.5 | 12 | 15 | 6.6 | 22 |
| CO[C@H](CC(Nc1ccccc1)=C1C(=O)NC(=C(C)C)C1=O)C[C@H](C)O | 13 | 4.1 | 11 | 12 | 2.8 | 19 |
| CO[C@@H](CC(Nc1ccccc1)=C1C(=O)NC(=C(C)C)C1=O)C[C@H](C)O | > 30 | > 30 | > 30 | > 30 | > 30 | > 30 |
| CC(C)=C1NC(=O)C(=C(C[C@@H](C[C@H](C)O)Nc2ccccc2)Nc2ccccc2)C1=O | > 30 | 6.8 | > 30 | > 30 | 7.8 | > 30 |
| CC(C)=C1NC(=O)C(=C(C[C@H](C[C@H](C)O)Nc2ccccc2)Nc2ccccc2)C1=O | 18 | 5.9 | 14 | > 30 | 7.5 | > 30 |
| COc1cccc2c1C(=O)c1c(O)c3c(c(O)c1C2=O)C[C@@](O)(C(=O)CO)C[C@@H]3O[C@H]1C[C@H](N)[C@H](O)[C@H](C)O1 [DOXORUBICIN HYDROCHLORIDE] | 1 |  |  |  |  |  |
